Data: ChEMBL document CHEMBL1151835, “Micropeptins from the freshwater cyanobacterium Microcystis aeruginosa (NIES-100)” (J Nat Prod, 2009)
In brackets after ≈: the same amount, converted by molar mass. Activity calls are given as the source filed them. No cut-off for these calls is given here.

What was measured:
[1] = Inhibition of trypsin
[2] = Inhibition of chymotrypsin
Method in brief: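 Alpha-chymotrypsin type II was made up at 15 U/mL in 50 mM Tris-HCl (pH 7.6). The enzyme and test solution were preincubated at 37 °C for 5 min. Substrate solution was N-succinyl-L-phenylalanyl-p-nitroanilide, 1 mg/mL in buffer. After adding it, absorbance at 405 nm was read at once and again after 30 min at 37 °C.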

[3] = Inhibition of trypsin at 20 ug/ml
[4] = target: Prothrombin (Homo sapiens) (UniProt P00734); experiment: Inhibition of thrombin at 20 ug/ml

Row | SMILES | IC50 [1] | IC50 [2] | Activity [3] | Activity [4]
1 | CCCCCC(=O)N[C@@H](CCC(=O)O)C(=O)N[C@@H]1C(=O)N[C@@H](CCCNC(=N)N)C(=O)N[C@H]2CC[C@@H](O)N(C2=O)[C@@H](CC(C)C)C(=O)N(C)[C@@H](Cc2ccc(O)cc2)C(=O)N[C@@H](C(C)C)C(=O)O[C@@H]1C [MICROPEPTIN B] | 0.25 µg/mL (≈ 0.253 µM) |  |  | 
2 | CCCCCC(=O)N[C@@H](CCC(=O)O)C(=O)N[C@@H]1C(=O)N[C@@H](Cc2ccc(O)cc2)C(=O)N[C@H]2CC[C@@H](O)N(C2=O)[C@@H](CC(C)C)C(=O)N(C)[C@@H](Cc2ccc(O)cc2)C(=O)N[C@@H](C(C)C)C(=O)O[C@@H]1C [MICROPEPTIN E] |  | 1 µg/mL (≈ 1.01 µM) | inactive | inactive
3 | CCCCCCCC(=O)N[C@@H](CCC(=O)O)C(=O)N[C@@H]1C(=O)N[C@@H](Cc2ccc(O)cc2)C(=O)N[C@H]2CC[C@@H](O)N(C2=O)[C@@H](CC(C)C)C(=O)N(C)[C@@H](Cc2ccc(O)cc2)C(=O)N[C@@H](C(C)C)C(=O)O[C@@H]1C [MICROPEPTIN F] |  | 1.5 µg/mL (≈ 1.47 µM) | inactive | inactive

Second part, the compound after the results:

Row | IC50 [1] | IC50 [2] | Activity [3] | Activity [4] | SMILES
4 |  | 1.1 µg/mL (≈ 1.07 µM) | inactive | inactive | CCCCCC(=O)N[C@@H](CCC(=O)O)C(=O)N[C@@H]1C(=O)N[C@@H](Cc2ccc(O)cc2)C(=O)N[C@H]2CC[C@@H](O)N(C2=O)[C@@H](Cc2ccccc2)C(=O)N(C)[C@@H](Cc2ccc(O)cc2)C(=O)N[C@@H](C(C)C)C(=O)O[C@@H]1C [MICROPEPTIN C]
5 |  | 1.2 µg/mL (≈ 1.14 µM) | inactive | inactive | CCCCCCCC(=O)N[C@@H](CCC(=O)O)C(=O)N[C@@H]1C(=O)N[C@@H](Cc2ccc(O)cc2)C(=O)N[C@H]2CC[C@@H](O)N(C2=O)[C@@H](Cc2ccccc2)C(=O)N(C)[C@@H](Cc2ccc(O)cc2)C(=O)N[C@@H](C(C)C)C(=O)O[C@@H]1C [MICROPEPTIN D]
6 | 3 µg/mL (≈ 2.85 µM) |  |  |  | CCCCCC(=O)N[C@@H](CCC(=O)O)C(=O)N[C@@H]1C(=O)N[C@@H](Cc2ccc(O)cc2)C(=O)N[C@H]2CC[C@@H](O)N(C2=O)[C@@H](Cc2ccccc2)C(=O)N(C)[C@@H](Cc2c[nH]c3ccccc23)C(=O)N[C@@H](C(C)C)C(=O)O[C@@H]1C [MICROPEPTIN T 1]
